Assay: Toxicity liver stage against HepG2, at 10uM
Format: cell-based
Design: test concentration 10 uM, cell line HepG2-A16-CD81EGFP
Conditions: human, HepG2-A16-CD81EGFP cells; read-out: INHIBITION
Outline: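 Uninfected HepG2-A16-CD81EGFP cells, 3 × 10^3 per well, 1536-well, plated on prespotted compound at 10 μM final, parasite-free screening media added to match infected plates; puromycin 10 μM positive, DMSO 0.5% negative; run in parallel with 48 h PbLuc assay at 37 °C, 5% CO2; viability by CellTiter-Glo luminescence, normalized to controls.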

Structure (SMILES) | cytotoxicity at 10 µM
CC(=O)N1CCCC(C(=O)Nc2ccccc2Cc2ccccc2)C1 (centres undefined) | 3.88%
COCCOc1ccc(-c2noc([C@@H]3CCCN3C3CCC3)n2)cn1 | -4.26%
CCOCCCNC(=O)CCCC(=O)n1nc(C)c2ccccc21 | -1.29%
CO[C@@H]1CN(c2ccccc2)S(=O)(=O)[C@@]12CCN(C)C2 | 3.33%
COc1cccc(CN2CC(O)CN(S(C)(=O)=O)CC2=O)c1OC (centres undefined) | -0.686%
COC(=O)CCNC(=O)c1nc(NS(=O)(=O)c2ccccc2)sc1C | 8.23%
O=c1c(NCCc2ccc(O)cc2)c(NCc2ccncc2)c1=O | -5.46%
CCc1nnc2ccc(N3CCN(S(=O)(=O)c4ccc(Cl)s4)CC3)nn12 | 5.01%
Cc1nc(N(C)C)nc(C)c1NS(=O)(=O)c1ccccc1Cl | 4.22%
CNC(=O)[C@H]1C[C@@H]2CN(C(=O)c3ccsc3)C[C@@H]2N1S(C)(=O)=O | -2.42%
CC(C)OCCCNC(=O)C1CCCN(c2ccc3nncn3n2)C1 (centres undefined) | 1.77%
CC(C)Cc1noc(C2CCCCN2C(=O)CCc2cnn(C)c2)n1 (centres undefined) | 3.6%
CCn1c(NCc2ccco2)nc2c(C)nn(C)c2c1=O | 2.48%
O=C(O)CCCN1C[C@@H](c2ccccc2F)[C@@]2(CCCCC(=O)N2)C1 | 4.6%
Cc1cc(Cc2ccc(F)cc2)cc(C2CCCNC2)n1 (centres undefined) | -3.14%
CCCn1nc(C)c(C(=O)N(C)[C@@H]2CC[C@@H](N3CCCC3)[C@@H]2O)c1C | 2.28%
Fc1cc(F)cc(CN2CCC(c3cc4ncccc4cn3)CC2)c1 | -1.13%
C[C@@H]1CN2C[C@H](O)CC2CN1Cc1ccncc1 (some centres undefined) | 0.207%
CCc1nnc(Nc2cc(C)nc(C3CCN(c4cnccn4)C3)n2)s1 (centres undefined) | 4.24%
CC(C)CC(=O)N1CCCC1c1nccnc1Nc1ncccn1 (centres undefined) | -13.8%
CNc1cc(CNC(=O)c2ccnc(OC)c2)nc(-c2ccncc2)n1 | -7.08%
Cc1cc(-c2cnc(N3CCCC3)nc2-c2ccc(C)s2)on1 | -0.279%

Structure (SMILES) | cytotoxicity at 10 µM
CN(C)C(=O)C1CN(Cc2ccccc2)CCN(S(C)(=O)=O)C1 (centres undefined) | -5.43%
O=C(NCc1cccnc1)c1ccc2nccn2c1 | 8.08%
O=C(NC1CCCCC1)N1CCCC1c1nnc2n1CCNC2 (centres undefined) | 14.4%
Cc1ccnc(NC(=O)c2ccc(Cl)o2)c1 | 4.14%
CC(C)CNC(=O)c1sccc1-n1cnnn1 | 0.00426%
O=S(=O)(NCCCn1cncn1)c1ccc2c(c1)OCCO2 | 5.38%
O=C(Cn1ccc(=O)[nH]c1=O)NCc1cccnc1OCC(F)(F)F | -5.88%
Cc1csc(N(C)C(=O)C2CC(=O)N(c3ccccc3F)C2)n1 (centres undefined) | 9.95%
CN(C(=O)c1ccncc1)c1ccccc1S(C)(=O)=O | 7.39%
COc1ncc(NCc2ccsc2)cc1C(N)=O | 1.25%
CCCn1nnnc1COC(=O)C1COc2ccc(Cl)cc2C1 (centres undefined) | -8.68%
Cc1[nH]ncc1C(=O)NCC1CCC2(CC1)OCCO2 | -8.2%
Cc1n[nH]c(C2CN(C(=O)COCC(F)(F)F)CCO2)n1 (centres undefined) | 1.26%
CC(CC(=O)N1CCCN(Cc2cscn2)CC1)n1cccc1 (centres undefined) | -8.01%
COc1ccc(NCC(=O)NCC(=O)N2CCCC2)c(C(F)(F)F)c1 | 6.78%
COc1cc(CNC(=O)N2CCCC2c2cc(C)no2)ccn1 (centres undefined) | 1.95%
O=S(=O)(Cc1cccc(F)c1)NCC(O)Cc1ccccc1 (centres undefined) | 9.01%
CC(C)(C)c1nnc(CN2CCN(C(=O)CC3CCCCC3)CC2)o1 | 15.3%
Cc1cnn(CC2CCCN2CC(=O)N(C)Cc2cnn(C)c2)c1 (centres undefined) | 8.92%
COCCN(Cc1ccc(F)cc1Cl)C(=O)c1cc(C)n[nH]1 | 0.886%
CCc1nccn1C1CCCN(C(=O)c2cncn2-c2ccccc2)C1 (centres undefined) | 5.62%
Cc1nn(C)c(N2CCOCC2)c1CNCc1cccnc1 | 7.11%

Structure (SMILES) | cytotoxicity at 10 µM
CC(C)(C)C(=O)NS(=O)(=O)c1ccc(F)cc1C(F)(F)F | -1.18%
Cc1noc(C)c1CNC(=O)C1(NS(C)(=O)=O)CCCCC1 | 6.55%
Cc1nc(NC(=O)C(C)S(C)(=O)=O)sc1Cc1ccccc1F (centres undefined) | 9.8%
Cc1ccc(C(=O)NS(C)(=O)=O)cc1I | 6.22%
CCOC(=O)CN1CCC(NC(=O)OC(C)(C)C)CC1 | 0.449%
Cc1cc(C(=O)N2CCCS2(=O)=O)c(C)o1 | -11.1%
CN(C1CCCC1)C(C)(C)C(=O)NCCNC(N)=O | -46.3%
COC1COC2(CCN(C(=O)c3ccc4ccccc4c3)CC2)C1 (centres undefined) | -98.4%
CCOCC(=O)N1CCc2nc(C)nc(NC(C)C)c2CC1 | -98.7%
CS(=O)(=O)N1CCC2(CCN(C(=O)c3cccs3)CC2)CC1 | -108%
COC1COC2(CCN(S(=O)(=O)c3ccc(F)cc3)CC2)C1 (centres undefined) | -95.9%
Cc1cnc(N2CCc3onc(COc4cccnc4)c3C2)nc1 | -111%
O=C(c1ccncc1)N1C[C@@H]2OCCN(CCN3CCCC3)[C@@H]2C1 | -77.1%
CN(Cc1cncnc1)[C@H]1CN(Cc2ccco2)[C@@H]2CCCO[C@@H]21 | -78.7%
CC(=O)N1CCCC2(CCN(C(=O)c3ccc(Cl)c(C(F)(F)F)c3)C2)C1 (centres undefined) | -74.4%
COc1ccc(C(=O)N2Cc3c(Cn4ccnc4)nn(C)c3C2)cc1 | 4.89%
CCc1ocnc1C(=O)N1CCC(n2cc(-c3ccsc3)nn2)CC1 | 1.47%
CN(CCc1cnn(C)c1)C(=O)C1COc2ccccc2C1 (centres undefined) | 1.33%
COc1ncc(-c2nccn2-c2ccccc2CN2CCOCC2)cn1 | 3.31%
COCc1nc(N(C)C/C=C/c2ccccc2)c2cnn(C)c2n1 | -2.21%
COCCn1c(=O)n(Cc2ccc(Cl)s2)c2cc(C(=O)O)ccc21 | -5.54%
CCN1CC(C(=O)N2CCc3cc(C(N)=O)n(C)c3C2)CC1=O (centres undefined) | -47.5%

Structure (SMILES) | cytotoxicity at 10 µM
Cc1nc2c(c(NCc3ccc(-c4ccccn4)s3)n1)CCNCC2 | -59.5%
Cc1c(C(=O)N2C[C@@H](CN(C)CCO)[C@@H](CO)C2)sc2ccccc12 | -11%
Cc1ccc(CN2CCC3(C2)C(=O)N(CC(N)=O)c2ccccc23)s1 (centres undefined) | 5.37%
CCCc1nc(CN(CC)Cc2ccoc2)no1 | -2.52%
COC[C@]1(O)CCN(Cc2cnc(N3CCOCC3)nc2)CC1(C)C | 1.4%
NC(=O)CN1CC2(CCC1=O)CCN(C(=O)c1ccccc1F)CC2 | 23.5%
COCCn1ccnc1CN1CCc2[nH]cnc2C1c1cnn(C)c1C (centres undefined) | -2.77%
Cc1nccn1-c1ccccc1CNC(=O)c1cn(CCN)nn1 | 1.58%
O=C1NCCCC[C@@H]1NC(=O)C1(N2CCCCC2)Cc2ccccc2C1 | -4.3%
CC(C)n1ccnc1C1CCCN(c2ccncc2F)C1 (centres undefined) | -4.96%
CC1=CCN(C(=O)Nc2ccccc2N2CCOC2=O)CC1 | -0.724%
CN1CC2(CCN(C(=O)c3ccc(-n4cccn4)cc3Cl)C2)OC1=O (centres undefined) | 4.36%
Cc1cc(N2CCC(O)(C(=O)O)CC2)nc2ccccc12 | -41.5%
CCOc1ccc(CC(=O)N2C[C@H](C3CC3)[C@@H](N)C2)cc1 | -7.76%
O=C(O)c1ccc(CC2CCN(S(=O)(=O)N3CCOCC3)C2)cc1 (centres undefined) | 1.62%
COC[C@]1(O)CCN(c2cc(N3CCOCC3)ncn2)CC1(C)C | -3.81%
CCc1noc(-c2cccc(NC(=O)C(C)(C)C)c2)n1 | -4.15%
CN1CCC(C)(CN(C)Cc2ccc(CCC(C)(C)O)cc2)C1 (centres undefined) | -6.44%
O=C(NCc1nncn1C1CCCCC1)C1COc2ccccc2C1 (centres undefined) | 3.16%
N#Cc1cc2c(nc1SCc1cc(O)nc(O)n1)CCCC2 | -3.94%
Cc1cnn(CCNCc2cccc(C#N)c2)c1 | -2.01%
Cc1noc2ncc(C(=O)N3CCCC(n4ccnc4C)C3)cc12 (centres undefined) | -13.4%

Structure (SMILES) | cytotoxicity at 10 µM
Cc1noc(Cl)c1CCC(=O)N1CCC(CC(N)=O)CC1 | -0.0707%
CCOc1ccc(NC(=O)NCc2csc(NC)n2)cc1C | -3.91%
Cc1csc(N2CCN(C(=O)CCc3nccs3)CC2)n1 | -3.68%
Cc1nc(COc2ccc(CNCC3CN(C)CCO3)cc2)cs1 (centres undefined) | -13.1%
Cc1ccc(OCCSC2=NCCN2)cc1 | -2.01%
Cc1ccc(S(=O)(=O)N2CC[C@H]3CO[C@H](CN(C)C)[C@H]3C2)cc1 | -98.3%
COCC(=O)NC1CC2(CCN(Cc3ccco3)CC2)c2ccccc21 (centres undefined) | 5.61%
O=C(C1CCC1)N1C[C@@H](c2ccsc2)[C@@H]2CN(C3CCCCC3)CC[C@@H]21 | 1.32%
c1ccc(NC[C@@H]2CCC[C@@H]3CN(Cc4cccnc4)C[C@@H]32)nc1 | 2.78%
Fc1ccc(CN2Cc3nccn3CC(CN3CCOCC3)C2)cc1 (centres undefined) | -73.7%
CCN1CCOCC12CCN(c1cnccn1)CC2 | -111%
Cn1cc(CN2C[C@@H]3COC[C@]3(C(=O)NCCc3ccccc3)C2)cn1 | 8.86%
CC(C)N1CCO[C@@H]2CN(C(=O)NCc3ccccc3)CC[C@@H]2C1 | -102%
CCOCC1CC2(CCN(C(=O)c3ccccn3)CC2)CO1 (centres undefined) | -3.76%
c1cnn(Cc2nnc3n2CCCN(Cc2ccsc2)C3)c1 | -0.714%
Cc1ccc(CN2CC[C@H]3[C@@H]2CCC(=O)N3CCN2CCCC2)s1 | 3.01%
CN1CCN(Cc2cccnc2)C(=O)C12CCN(Cc1ccco1)CC2 | -4.34%
CCOCC(=O)N1C[C@@H]2CCN(c3cnccn3)C[C@@H]2C1 | 1.2%
COCCN1CCCC12CCN(C(=O)CC1CCCC1)CC2 | 5.47%
Fc1cnc(N2CCCC3(CN(Cc4cccs4)CCO3)C2)nc1 (centres undefined) | 7.37%
COc1ccc(C(=O)N2C[C@@H]3CC[C@H]2CN(C)C3)cc1Cl | 5.79%

From ChEMBL document CHEMBL4513216, “Probing the Open Global Health Chemical Diversity Library for Multistage-Active Starting Points for Next-Generation Antimalarials” (ACS Infect Dis, 2020)
